Experimental data: ChEMBL document CHEMBL4414568, “Development of Novel Irreversible Pyruvate Kinase M2 Inhibitors” (J Med Chem, 2019)
The source made the active and inactive calls. No cut-off for these calls is given here.

Columns and labels:
PC-9 [1] = experiment: Antiproliferative activity against human PC9 cells harboring EGFR mutant assessed as reduction in cell viability incubated for 24 hrs by MTT assay; assay type: functional, cell-based; conditions: PC-9, 24 h
Outline: (§1)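 Cells seeded at 3,500 per well in 10% FBS and left overnight, then exposed to test agent or vehicle in 5% FBS for 24 h. MTT added for 1 h, then medium swapped for DMSO and absorbance read at 560 nm. Viability given as percent of vehicle-treated control. Run in triplicate.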

NCI-H460 = experiment: Antiproliferative activity against human H460 cells expressing wild type EGFR assessed as reduction in cell viability incubated for 24 hrs by MTT assay; assay type: functional, cell-based; conditions: NCI-H460, 24 h; outline: as §1
Pyruvate kinase PKM [2] = target: T1, Pyruvate kinase PKM (Homo sapiens, UniProt P14618); experiment: Binding affinity to PKM2 in human PC9 cells incubated for 1 hr by ABPP-SILAC assay; assay type: cell-based
Outline: (§2)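 PC-9 cells passaged at least six times in SILAC DMEM with 10% dialyzed FBS plus 100 µg/mL light or 13C/15N-labeled Arg/Lys. Heavy cells got ABPP probe (1 µM) and light cells DMSO, 1 h at 37 °C. Cells mixed 1:1, sonicated, spun at 100,000g, protein normalized to 1 mg/mL. Click biotin-azide, streptavidin bead pulldown 16 h at 4 °C, SDS-PAGE, on-bead trypsin digestion, LC-MS/MS.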
Target sequence in this assay (P14618 2-531 limits assumed): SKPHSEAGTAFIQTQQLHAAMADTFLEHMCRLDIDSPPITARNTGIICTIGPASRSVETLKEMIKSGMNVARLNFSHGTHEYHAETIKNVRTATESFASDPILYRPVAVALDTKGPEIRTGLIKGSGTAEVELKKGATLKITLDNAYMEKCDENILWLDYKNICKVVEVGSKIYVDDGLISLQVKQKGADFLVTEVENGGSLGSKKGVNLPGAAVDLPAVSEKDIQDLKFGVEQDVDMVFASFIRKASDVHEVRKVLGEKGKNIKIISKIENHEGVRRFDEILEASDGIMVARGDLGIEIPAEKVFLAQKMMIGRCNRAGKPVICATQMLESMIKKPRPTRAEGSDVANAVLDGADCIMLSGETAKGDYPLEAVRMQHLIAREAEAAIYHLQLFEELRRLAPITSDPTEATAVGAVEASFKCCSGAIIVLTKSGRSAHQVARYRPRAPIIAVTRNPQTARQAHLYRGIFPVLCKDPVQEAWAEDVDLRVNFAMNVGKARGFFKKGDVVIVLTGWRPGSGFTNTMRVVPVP

[3] = target: L-lactate dehydrogenase A chain (Homo sapiens) (UniProt P00338); experiment: Binding affinity to LDHA in human PC9 cells incubated for 1 hr by ABPP-SILAC assay; assay type: cell-based; outline: as §2
Pyruvate kinase PKM [4] = target: T1, Pyruvate kinase PKM; experiment: Inhibition of recombinant human N-terminal His-tagged PKM1 expressed in Escherichia coli at 0.125 to 0.5 uM using PEP as substrate incubated for 20 mins by OxiRed probe-based colorimetric analysis
Outline: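 Recombinant PKM1 or PKM2 incubated with compound at room temperature for 20 min. Remaining activity measured by the same colorimetric kit: PEP + […], PK then pyruvate oxidase, H2O2 read-out. n = 3.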
Target sequence in this assay (P14618 whole entry): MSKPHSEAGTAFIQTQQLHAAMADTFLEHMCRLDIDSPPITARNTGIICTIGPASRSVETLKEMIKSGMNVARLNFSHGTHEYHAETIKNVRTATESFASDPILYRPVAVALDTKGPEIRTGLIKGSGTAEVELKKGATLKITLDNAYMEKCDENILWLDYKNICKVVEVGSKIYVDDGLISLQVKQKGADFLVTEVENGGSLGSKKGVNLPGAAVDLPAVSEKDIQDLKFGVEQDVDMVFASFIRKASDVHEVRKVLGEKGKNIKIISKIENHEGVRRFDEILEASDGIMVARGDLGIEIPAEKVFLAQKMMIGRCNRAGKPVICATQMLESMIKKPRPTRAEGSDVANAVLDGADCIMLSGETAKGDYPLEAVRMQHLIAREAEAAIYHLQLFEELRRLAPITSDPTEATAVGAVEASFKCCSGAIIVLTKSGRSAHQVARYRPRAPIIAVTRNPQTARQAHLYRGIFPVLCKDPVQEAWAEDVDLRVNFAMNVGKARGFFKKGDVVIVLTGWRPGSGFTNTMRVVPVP

Pyruvate kinase PKM [5] = target: T1, Pyruvate kinase PKM; experiment: Inhibition of N-(4-(3-(3-(Methylamino)-3-oxopropyl)-5-(4'-(prop-2-yn-1-yloxy)-[1,1'-biphenyl]-4-yl)-1H-pyrazol-1-yl)phenyl)propiolamide binding to PKM2 in human PC9 cells at 1 uM preincubated for 1 hr followed by probe addition and measured after 1 hr by Western blot analysis; assay type: cell-based
Outline: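 PC-9 cells pretreated with 1 µM compound or DMSO for 1 h, then alkyne probe added at 0.5, 1 or 2 µM for 1 h at 37 °C. Lysates put through Cu-catalysed click with biotin-azide, streptavidin beads 16 h at 4 °C, washes with 0.5% SDS/PBS, 10% SDS-PAGE and PKM2 Western blot.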
Target sequence in this assay (P14618 2-531 limits assumed): as the sequence (P14618 2-531 limits assumed) above

Pyruvate kinase PKM [6] = target: T1, Pyruvate kinase PKM; experiment: Inhibition of PKM2 in human PC9 cells assessed as decrease in extracellular acidification rate preincubated for 4 hrs followed by glucose/oligomycin/2-DG addition and measured after 1 hr by seahorse XFe96 analyser based assay; assay type: cell-based
Outline: (§3)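 PC-9 cells, 5 × 10^4 per well, seeded 24 h ahead, then treated with DMSO or compound at 0.25, 0.5 or 1 µM for 4 h at 37 °C. Cells held 1 h without CO2 in glycolysis medium. Seahorse glycolysis stress test with serial injections of 10 mM glucose, oligomycin and 50 mM 2-DG; ECAR and OCR recorded together. Six wells per point.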
Target sequence in this assay (P14618 2-531 limits assumed): as above

[7] = Toxicity in athymic nude mouse xenografted with human PC9 cells assessed as reduction in body weight at 10 mg/kg, ip administered once daily for 25 days measured during compound dosing; assay type: organism-based; conditions: in vivo, 600 h
Outline: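 Female nude mice, 6 weeks old, given s.c. 1 × 10^6 PC-9 cells in Matrigel (1:1). From day 7, once-daily i.p. vehicle or 10 mg/kg compound in sterile water with 0.5% methylcellulose and 0.1% Tween-80, n = 8 per group, for 25 days. Tumor volume and body weight followed, tumors weighed at end.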

Mus musculus [8] = experiment: In vivo inhibition of PKM2 in human PC9 cells xenografted in athymic nude mouse assessed as reduction in EGFR expression at 10 mg/kg, ip administered once daily for 25 days measured post-last dose by Western blot analysis; assay type: functional, organism-based
Outline: (§4)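 Tumors from PC-9 xenograft nude mice given 10 mg/kg i.p. daily or vehicle for 25 days (n = 8 per group) were lysed for Western blots of PKM2, EGFR, Stat3 and β-catenin. Bands quantified by ImageJ and normalized to GAPDH.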

Mus musculus [9] = experiment: In vivo inhibition of PKM2 in human PC9 cells xenografted in athymic nude mouse assessed as reduction in beta-catenin expression at 10 mg/kg, ip administered once daily for 25 days measured post-last dose by Western blot analysis; assay type: functional, organism-based; outline: as §4
Pyruvate kinase PKM [10] = target: T1, Pyruvate kinase PKM; experiment: Binding affinity to recombinant human N-terminal His6-tagged PKM2 expressed in Escherichia coli BL21 (DE3) assessed as Cys326-adduct formation by NanoLC-MS/MS analysis
Outline: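 In-house His-tag PKM2 from E. coli BL21(DE3), purified by Ni-NTA then Superdex 200, treated with compound. Reduced with 30 mM DTT at 37 °C for 1 h, alkylated with 30 mM iodoacetamide for 1 h in the dark, trypsin 1:30 w/w overnight at 37 °C. Digests from 6 experiments pooled, 48 nanoLC-MS/MS runs in data-dependent mode, Orbitrap MS1.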
Target sequence in this assay (P14618 2-531 limits assumed): as above

PC-9 [11] = experiment: Effect on basal extracellular acidification rate in human PC9 cells at 0.25 to 1 uM measured after 4 hrs in absence of glucose by seahorse XF96 flux analyser based assay; assay type: cell-based; conditions: pc-9, 4 h; outline: as §3

IC50 (PC-9 [1]): 500 nM
IC50 (NCI-H460): 1500 nM
Activity (Pyruvate kinase PKM [2]): Active
Activity [3]: Active
inhibition (INH) (Pyruvate kinase PKM [4]): Not Active
inhibition (Pyruvate kinase PKM [5]): Active
inhibition (Pyruvate kinase PKM [6]): Dose-dependent effect
Activity (Pyruvate kinase PKM [10]): Active
SMILES: C#CC(=O)Nc1ccc(-n2nc(CCC(=O)NC)cc2-c2ccc(-c3ccc(C(F)(F)F)cc3)cc2)cc1
Activity [7]: Non-Toxic
inhibition (Mus musculus [8]): Active
inhibition (Mus musculus [9]): Active
Activity (PC-9 [11]): Non-Toxic
